# Assay results: ChEMBL document CHEMBL5724801, “EUbOPEN Chemogenomics Library - Multiplex” (2024)
# Where “and” joins values, the source holds several entries; their conditions need not be identical. Equal values may be shown once.
# Assays:
# U2OS = test: Multiplex assay against U2OS; type: toxicity, cell-based; conditions: human
# Outline: (§1)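 On a CQ1 microscope at 37°C and 5% CO2, live cells were imaged after compound addition. They had been stained at seeding with Hoechst33342, BioTracker Green Microtubule Cytoskeleton Dye, MitoTracker Red and Annexin V Alexa Fluor 680. CellPathfinder machine-learning gating assigned cells to Hoechst high-intensity objects or normal cells, normal cells to healthy, pyknosed or fragmented nuclei, and pyknosed cells to mitotic or apoptotic. Tubulin, mitochondrial-mass and membrane-permeability phenotypes are per cents of healthy-nucleus cells.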
# HEK-293T = test: Multiplex assay against HEK293T; type: toxicity, cell-based; conditions: human; outline: as §1
# [1] = 24 h, 10 µM, compound concentration 10 uM
# [2] = 48 h, 1 µM, compound concentration 1 uM
# [3] = 48 h, 10 µM, compound concentration 10 uM
# [4] = 12 h, 1 µM, compound concentration 1 uM
# [5] = 12 h, 10 µM, compound concentration 10 uM
# [6] = 24 h, 1 µM, compound concentration 1 uM
smiles,measurement,setting,value
CCc1cc2cc(NS(=O)(=O)c3ccc(C#N)cc3)ccc2n(CC)c1=O,Population Apoptotic (%),U2OS; [1],95% and 80%
same,Population Fragmented Nuclei (%),U2OS; [1],23% and 14%
same,Population Healthy Nuclei (%),U2OS; [1],67% and 79%
same,Population Hoechst High Intensity Objects (%),U2OS; [1],3%
same,Population Membrane Permeable-Phenotype (%),U2OS; [1],4% and 6%
same,Population Mitochondria Different-Phenotype (%),U2OS; [1],2%
same,Population Normal (%),U2OS; [1],96%
same,Population Pyknosed Nuclei (%),U2OS; [1],9% and 6%
same,Population Tubulin-Different-Phenotype (%),U2OS; [1],1% and 2%
same,Total Cell Count,U2OS; [1],263 and 159
same,Population Apoptotic (%),U2OS; [2],89% and 84%
same,Population Fragmented Nuclei (%),U2OS; [2],21% and 19%
same,Population Healthy Nuclei (%),U2OS; [2],70% and 73%
same,Population Hoechst High Intensity Objects (%),U2OS; [2],2% and 3%
same,Population Membrane Permeable-Phenotype (%),U2OS; [2],6%
same,Population Mitochondria Different-Phenotype (%),U2OS; [2],3% and 5%
same,Population Mitotic Cells (%),U2OS; [2],10% and 15%
same,Population Normal (%),U2OS; [2],97% and 96%
same,Population Pyknosed Nuclei (%),U2OS; [2],8% and 6%
same,Population Tubulin-Different-Phenotype (%),U2OS; [2],2% and 3%
same,Total Cell Count,U2OS; [2],450 and 192
same,Population Apoptotic (%),U2OS; [3],88% and 96%
same,Population Fragmented Nuclei (%),U2OS; [3],18% and 15%
same,Population Healthy Nuclei (%),U2OS; [3],72% and 73%
same,Population Hoechst High Intensity Objects (%),U2OS; [3],3% and 2%
same,Population Membrane Permeable-Phenotype (%),U2OS; [3],6% and 8%
same,Population Mitochondria Different-Phenotype (%),U2OS; [3],2% and 3%
same,Population Mitotic Cells (%),U2OS; [3],11% and 3%
same,Population Normal (%),U2OS; [3],96% and 97%
same,Population Pyknosed Nuclei (%),U2OS; [3],9% and 11%
same,Population Tubulin-Different-Phenotype (%),U2OS; [3],3% and 7%
same,Total Cell Count,U2OS; [3],387 and 248
same,Population Apoptotic (%),HEK-293T; [4],43% and 40%
same,Population Fragmented Nuclei (%),HEK-293T; [4],8% and 7%
same,Population Healthy Nuclei (%),HEK-293T; [4],78%
same,Population Hoechst High Intensity Objects (%),HEK-293T; [4],9% and 7%
same,Population Membrane Permeable-Phenotype (%),HEK-293T; [4],0%
same,Population Mitochondria Different-Phenotype (%),HEK-293T; [4],37% and 64%
same,Population Mitotic Cells (%),HEK-293T; [4],56% and 59%
same,Population Normal (%),HEK-293T; [4],90% and 92%
same,Population Pyknosed Nuclei (%),HEK-293T; [4],12% and 14%
same,Population Tubulin-Different-Phenotype (%),HEK-293T; [4],28% and 29%
same,Total Cell Count,HEK-293T; [4],411 and 338
same,Population Apoptotic (%),HEK-293T; [5],38% and 65%
same,Population Fragmented Nuclei (%),HEK-293T; [5],7% and 6%
same,Population Healthy Nuclei (%),HEK-293T; [5],80% and 69%
same,Population Hoechst High Intensity Objects (%),HEK-293T; [5],7% and 16%
same,Population Membrane Permeable-Phenotype (%),HEK-293T; [5],0%
same,Population Mitochondria Different-Phenotype (%),HEK-293T; [5],47% and 71%
same,Population Mitotic Cells (%),HEK-293T; [5],61% and 34%
same,Population Normal (%),HEK-293T; [5],92% and 83%
same,Population Pyknosed Nuclei (%),HEK-293T; [5],12% and 23%
same,Population Tubulin-Different-Phenotype (%),HEK-293T; [5],48% and 41%
same,Total Cell Count,HEK-293T; [5],404 and 291
same,Population Apoptotic (%),HEK-293T; [6],29% and 43%
same,Population Fragmented Nuclei (%),HEK-293T; [6],8% and 7%
same,Population Healthy Nuclei (%),HEK-293T; [6],80% and 84%
same,Population Hoechst High Intensity Objects (%),HEK-293T; [6],5%
same,Population Membrane Permeable-Phenotype (%),HEK-293T; [6],1% and 0%
same,Population Mitochondria Different-Phenotype (%),HEK-293T; [6],19% and 44%
same,Population Mitotic Cells (%),HEK-293T; [6],70% and 56%
same,Population Normal (%),HEK-293T; [6],94%
same,Population Pyknosed Nuclei (%),HEK-293T; [6],11% and 7%
same,Population Tubulin-Different-Phenotype (%),HEK-293T; [6],18% and 22%
same,Total Cell Count,HEK-293T; [6],510 and 403
same,Population Apoptotic (%),HEK-293T; [1],33% and 63%
same,Population Fragmented Nuclei (%),HEK-293T; [1],9% and 10%
same,Population Healthy Nuclei (%),HEK-293T; [1],80% and 73%
same,Population Hoechst High Intensity Objects (%),HEK-293T; [1],6% and 17%
same,Population Membrane Permeable-Phenotype (%),HEK-293T; [1],0% and 1%
same,Population Mitochondria Different-Phenotype (%),HEK-293T; [1],36% and 58%
same,Population Mitotic Cells (%),HEK-293T; [1],66% and 36%
same,Population Normal (%),HEK-293T; [1],93% and 82%
same,Population Pyknosed Nuclei (%),HEK-293T; [1],10% and 16%
same,Population Tubulin-Different-Phenotype (%),HEK-293T; [1],32% and 29%
same,Total Cell Count,HEK-293T; [1],478 and 332
same,Population Apoptotic (%),HEK-293T; [2],30% and 38%
same,Population Fragmented Nuclei (%),HEK-293T; [2],11% and 14%
same,Population Healthy Nuclei (%),HEK-293T; [2],81% and 79%
same,Population Hoechst High Intensity Objects (%),HEK-293T; [2],2% and 4%
same,Population Membrane Permeable-Phenotype (%),HEK-293T; [2],1%
same,Population Mitochondria Different-Phenotype (%),HEK-293T; [2],11% and 23%
same,Population Mitotic Cells (%),HEK-293T; [2],69% and 61%
same,Population Normal (%),HEK-293T; [2],97% and 95%
same,Population Pyknosed Nuclei (%),HEK-293T; [2],6% and 5%
same,Population Tubulin-Different-Phenotype (%),HEK-293T; [2],13% and 12%
same,Total Cell Count,HEK-293T; [2],878 and 608
same,Population Apoptotic (%),HEK-293T; [3],26% and 47%
same,Population Fragmented Nuclei (%),HEK-293T; [3],14% and 16%
same,Population Healthy Nuclei (%),HEK-293T; [3],78% and 73%
same,Population Hoechst High Intensity Objects (%),HEK-293T; [3],4% and 10%
same,Population Membrane Permeable-Phenotype (%),HEK-293T; [3],1%
same,Population Mitochondria Different-Phenotype (%),HEK-293T; [3],23% and 40%
same,Population Mitotic Cells (%),HEK-293T; [3],73% and 52%
same,Population Normal (%),HEK-293T; [3],95% and 89%
same,Population Pyknosed Nuclei (%),HEK-293T; [3],6% and 9%
same,Population Tubulin-Different-Phenotype (%),HEK-293T; [3],20% and 23%
same,Total Cell Count,HEK-293T; [3],734 and 383
